According to ChEMBL document CHEMBL1221374, “Synthesis, proapoptotic screening, and structure-activity relationships of novel aza-lupane triterpenoids” (Bioorg Med Chem Lett, 2010):
pIC50: −log10 of the molar value.

What was measured:
SK-MEL-2 (Homo sapiens) [1] = assay: Induction of apoptosis in human SK-MEL-2 cells assessed as apoptotic cells at 7.5 uM after 16 hrs by annexin assay
SK-MEL-2 (Homo sapiens) [2] = assay: Induction of apoptosis in human SK-MEL-2 cells assessed as necrotic cells at 7.5 uM after 16 hrs by annexin assay
[3] = Cytotoxicity against human LN229 cells after 72 hrs by MTS assay; assay type: functional, cell-based; conditions: LN-229, 72 h
Method in brief: (§1)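 Cells (1 × 10^4/well) seeded the evening before. Compounds were taken from 10 mM DMSO stock into growth medium and tested at 2, 10, 25, 50 and 75 µM, four wells each, with DMSO-matched controls. Exposure was 72 h, then MTS reagent for 1.5-4 h at 37 °C, and formazan A490 was read against DMSO-treated cells. IC50 is the mean of four wells from one experiment, or of three experiments where stated.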

SK-MEL-2 = assay: Cytotoxicity against human SK-MEL-2 cells after 72 hrs by MTS assay; assay type: functional, cell-based; conditions: SK-MEL-2, 72 h
Method in brief: as §1

MCF7 = assay: Cytotoxicity against human MCF7 cells after 72 hrs by MTS assay; assay type: functional, cell-based; conditions: MCF7, 72 h
Method in brief: as §1

A-375 = assay: Cytotoxicity against human A375 cells after 72 hrs by MTS assay; assay type: functional, cell-based; conditions: A-375, 72 h
Method in brief: as §1

HT-29 = assay: Cytotoxicity against human HT-29 cells after 72 hrs by MTS assay; assay type: functional, cell-based; conditions: HT-29, 72 h
Method in brief: as §1

OVCAR-3 = assay: Cytotoxicity against human OVCAR-3 cells after 120 hrs by MTS assay; conditions: OVCAR-3, 120 h
Daoy = assay: Cytotoxicity against human DaOY cells after 72 hrs by MTS assay; assay type: functional, cell-based
Method in brief: as §1

SMILES	Activity (SK-MEL-2 (Homo sapiens) [1])	Activity (SK-MEL-2 (Homo sapiens) [2])	pIC50 [3]	pIC50 (SK-MEL-2)	pIC50 (MCF7)	pIC50 (A-375)	pIC50 (HT-29)	pIC50 (OVCAR-3)	pIC50 (Daoy)
C=C(CNCCO)[C@@H]1CC[C@]2(CO)CC[C@]3(C)[C@H](CC[C@@H]4[C@@]5(C)CCC(NCCc6ccc(O)cc6)C(C)(C)[C@@H]5CC[C@]43C)[C@@H]12 (some centres not stated)	> 60%	< 15%	4.85	5.30	5.40	5.70	> 5.70	4.40	> 5.70
C=C(CNCCc1ccc(O)cc1)[C@@H]1CC[C@]2(CO)CC[C@]3(C)[C@H](CC[C@@H]4[C@@]5(C)CCC(N)C(C)(C)[C@@H]5CC[C@]43C)[C@@H]12 (some centres not stated)	> 60%	< 15%	> 5.70	5.52	5.30	> 5.70	5.70		> 5.70
